Assays:
L1210 [1] = assay: Tested for in vivo weight change against murine L1210 leukemia at the dose of 5.0 mg/kg per injection in experiment 2; type: functional, organism-based; conditions: Mus musculus
Method in brief: (§1)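 Leukemia life-span assays used CD2F1 (Balb/c × DBA/2F1) mice weighing 18–22 g. Cells were inoculated IP on day 0, and compounds in 0.9% saline were given IP, dosed by average cage weight. Weight change is the difference in mean group weight between the last and first treatment days.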

L1210 [2] = assay: Tested for in vivo weight change against murine L1210 leukemia at the dose of 6.0 mg/kg per injection in experiment 1; type: functional, organism-based; conditions: Mus musculus; method in brief: as §1
L1210 [3] = assay: Tested for the ratio of number of survivors / total number after 60 days at the dose of 4.0 mg/kg per injection against murine leukemia L1210 experiment 1; type: functional, organism-based; conditions: Mus musculus
Method in brief: (§2)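 CD2F1 (Balb/c × DBA/2F1) mice, 18–22 g, randomized and inoculated IP with counted leukemia cells on day 0, then re-randomized. Three IP treatments, dissolved in 0.9% saline and dosed on average cage weight, with dose in mg/kg per injection across a full toxic-to-ineffective range. Median life span and %T/C were recorded. Survivors at 60 days were counted as cured and excluded from %T/C.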

L1210 [4] = assay: Tested for the ratio of number of survivors / total number after 60 days at the dose of 5.0 mg/kg per injection against murine L1210 Pt-resistant leukemia in experiment 2; type: functional, organism-based; conditions: Mus musculus; method in brief: as §2
L1210 [5] = assay: Tested for median life span against solid tumor L1210 Pt-resistant leukemia at 10 mg/kg per injection in experiment 2; type: functional, organism-based; conditions: Mus musculus
Method in brief: (§3)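 CD2F1 mice weighing 18–22 g were inoculated IP with leukemia cells on day 0. Compounds in 0.9% saline were given IP in three injections, dosed by average cage weight, over a dose range from toxic to ineffective. Median life span was recorded, with cause of death assessed at necropsy and 60-day survivors counted as cured.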

L1210 [6] = assay: Tested for in vivo weight change against murine L1210 leukemia at the dose of 4.0 mg/kg per injection in experiment 1; type: functional, organism-based; conditions: Mus musculus; method in brief: as §1
L1210 [7] = assay: Tested for median life span against solid tumor L1210 leukemia at 4.0 mg/kg per injection in experiment 1; type: functional, organism-based; conditions: Mus musculus; method in brief: as §3
L1210 [8] = assay: Tested for the ratio of treated and control against solid tumor murine L1210 leukemia 5.0 mg/kg per injection in experiment 2; T/C; type: functional, organism-based; conditions: Mus musculus
Method in brief: (§4)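 Murine leukemia life span assay in CD2F1 (Balb/c × DBA/2F1) mice, 18–22 g, randomized, with IP tumor cell inoculation on day 0. Depending on the model, the inoculum was 1 × 10^4 cells with IP dosing on days 3, 7 and 11, or 1 × 10^6 cells with IP dosing on days 1, 5 and 9. Drug was given in 0.9% saline, mg/kg per injection, by average cage weight. Read-outs were median day of death and %T/C. Mice alive 60 days after treatment counted as cured and were excluded.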

L1210 [9] = assay: Tested for the ratio of treated and control against solid tumor murine L1210 Pt-resistant leukemia 5.0 mg/kg per injection in experiment 2; T/C; type: functional, organism-based; conditions: Mus musculus; method in brief: as §4
Mus musculus [10] = assay: Tested for the ratio of treated and control tumor to reach 750 mg against murine solid tumor M5076 sarcoma 9.0 mg/kg per injection; type: functional, organism-based
Method in brief: (§5)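 Solid tumor growth delay assay; B16 melanoma and M5076 sarcoma were run in B6C3F1 (C57BL/6 × C3HF1) mice of 18–22 g. Tumor fragments were implanted SC on day 0, then drug in 0.9% saline was given IP on days 1, 5, 9 or days 3, 7, 11, mg/kg per injection. T − C is the difference in days for treated and control tumors to reach 750 mg. Net log cell kill is tumor burden reduction during therapy. Cured mice were excluded.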

Mus musculus [11] = assay: Tested for median life span against solid tumor P388 Pt-resistant leukemia at 5.0 mg/kg per injection; type: functional, organism-based; method in brief: as §4
Mus musculus [12] = assay: Tested for net cell kill tumor burden reduction during therapy at the dose 9.0 mg/kg in B16 melanoma; type: functional, organism-based; set-up: dose 9 mg/kg; method in brief: as §5
Mus musculus [13] = assay: Tested for the ratio of treated and control against solid tumor murine P388 leukemia 10 mg/kg per injection; T/C; type: functional, organism-based; method in brief: as §4
Mus musculus [14] = assay: tested for in vivo weight change against murine M5076 sarcoma at the dose of 9.0 mg/kg per injection; type: functional, organism-based
Method in brief: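 Host weight change in the SC M5076 sarcoma growth delay test in B6C3F1 mice. Drug was given IP in 0.9% saline, mg/kg per injection. Weight change is the maximum treatment-related weight loss.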

[15] = tested on: M5076 sarcoma (Mus musculus); assay: Tested for the ratio of treated and control tumor to reach 750 mg against murine solid tumor M5076 sarcoma 4.0 mg/kg per injection
Colon carcinoma cell = assay: Tested for net cell kill tumor burden reduction during therapy at the dose 2.5 mg/kg in colon carcinoma; type: functional, organism-based; set-up: dose 2.5 mg/kg; conditions: Mus musculus
L1210 [16] = assay: Tested for median life span against solid tumor L1210 Pt-resistant leukemia at 3.0 mg/kg per injection in experiment 1; type: functional, organism-based; conditions: Mus musculus; method in brief: as §3
L1210 [17] = assay: Tested for the ratio of number of survivors / total number after 60 days at the dose of 3.0 mg/kg per injection against murine L1210 Pt-resistant leukemia in experiment 1; type: functional, organism-based; conditions: Mus musculus; method in brief: as §2
L1210 [18] = assay: Tested for the ratio of number of survivors / total number after 60 days at the dose of 3.0 mg/kg per injection against murine leukemia L1210 experiment 1; type: functional, organism-based; conditions: Mus musculus; method in brief: as §2
L1210 [19] = assay: Tested for in vivo weight change against murine L1210 leukemia at the dose of 1.5 mg/kg per injection in experiment 1; type: functional, organism-based; conditions: Mus musculus; method in brief: as §1
L1210 [20] = assay: Tested for in vivo weight change against murine L1210 leukemia at the dose of 2.5 mg/kg per injection in experiment 2; type: functional, organism-based; conditions: Mus musculus; method in brief: as §1
L1210 [21] = assay: Tested for in vivo weight change against murine L1210 leukemia at the dose of 3.0 mg/kg per injection in experiment 1; type: functional, organism-based; conditions: Mus musculus; method in brief: as §1
L1210 [22] = assay: Tested for median life span against solid tumor L1210 leukemia at 1.6 mg/kg per injection in experiment 2; type: functional, organism-based; conditions: Mus musculus; method in brief: as §3
L1210 [23] = assay: Tested for the ratio of treated and control against solid tumor murine L1210 leukemia 3.0 mg/kg per injection in experiment 1; T/C; type: functional, organism-based; conditions: Mus musculus; method in brief: as §4
L1210 [24] = assay: Tested for the ratio of treated and control against solid tumor murine L1210 Pt-resistant leukemia 1.5 mg/kg per injection in experiment 1; T/C; type: functional, organism-based; conditions: Mus musculus; method in brief: as §4
L1210 [25] = assay: Tested for the ratio of treated and control against solid tumor murine L1210 leukemia 1.6 mg/kg per injection in experiment 2; T/C; type: functional, organism-based; conditions: Mus musculus; method in brief: as §4
L1210 [26] = assay: Tested for the ratio of number of survivors / total number after 60 days at the dose of 1.5 mg/kg per injection against murine leukemia L1210 experiment 1; type: functional, organism-based; conditions: Mus musculus; method in brief: as §2
Mus musculus [27] = assay: Tested for the ratio of treated and control tumor to reach 750 mg against murine solid tumor M5076 sarcoma 4.0 mg/kg per injection; type: functional, organism-based; method in brief: as §5
Mus musculus [28] = assay: Tested for in vivo weight change against murine B16 melanoma at the dose of 4.0 mg/kg per injection; type: functional, organism-based
Method in brief: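 B6C3F1 (C57BL/6 × C3HF1) mice weighing 18–22 g received trocar tumor fragments SC on day 0. Compounds in 0.9% saline were given IP on a three-injection schedule, dosed by average cage weight. Weight change is the maximum treatment-related weight loss during the growth-delay assay.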

Mus musculus [29] = assay: Tested for in vivo weight change against murine P388Pt-resistant leukemia at the dose of 3.7 mg/kg per injection; type: functional, organism-based; method in brief: as §1
Mus musculus [30] = assay: Tested for net cell kill tumor burden reduction during therapy at the dose 4.0 mg/kg in B16 melanoma; type: functional, organism-based; set-up: dose 4 mg/kg; method in brief: as §5
Mus musculus [31] = assay: Tested for the ratio of treated and control against solid tumor murine P388 leukemia 2.3 mg/kg per injection in experiment 2; T/C; type: functional, organism-based; method in brief: as §4

With CISPLATIN as the substance, how does the Weight change (L1210 [1]) read?
Its Weight change is 0.5 g.

And the Weight change (L1210 [2])?
Its Weight change is -1.9 g.

And the Survivors (L1210 [3])?
The Survivors was 1.

What about the Survivors (L1210 [4]) of the same substance?
The Survivors was 0.

What about the MLS (L1210 [5]) of the same substance?
The MLS was 12.4 days.

And the Weight change (L1210 [6])?
Its Weight change is 1 g.

And the MLS (L1210 [7])?
Its MLS is 19.5 days.

What about the Ratio (L1210 [8]) of the same substance?
Its Ratio is 172%.

What about the Ratio (L1210 [9]) of the same substance?
Its Ratio is 107%.

And the T-C (Mus musculus [10])?
Its T-C is 15.9 days.

And the MLS (Mus musculus [11])?
Its MLS is 19.3 days.

What about the Log net cell kill (Mus musculus [12]) of the same substance?
The Log net cell kill was -0.4.

What about the T/C (Mus musculus [13]) of the same substance?
The T/C was 86%.

And the Weight change (Mus musculus [14])?
Its Weight change is -5.1 g.

And the T-C [15]?
Its T-C is 15.9 days.

Which results are given for [Pt(cis-1,4-dach)CL2]?
Log net cell kill (Colon carcinoma cell): -0.4; MLS (L1210 [16]): 17 days; 60-day survivors (L1210 [17]): 2; 60-day survivors (L1210 [18]): 1; Weight change (L1210 [19]): 0.6 g; Weight change (L1210 [20]): -1.9 g; Weight change (L1210 [21]): -4.8 g; MLS (L1210 [22]): 21.3 days; Ratio (L1210 [23]): 203%; Ratio (L1210 [24]): 154%; Ratio (L1210 [25]): 229%; 60-day survivors (L1210 [26]): 0; T-C (Mus musculus [27]): 13.5 days; Weight change (Mus musculus [28]): -2.6 g; Weight change (Mus musculus [29]): -5.2 g; Log net cell kill (Mus musculus [30]): -0.5; T/C (Mus musculus [31]): 225%

Reference: ChEMBL document CHEMBL1127616, “Synthesis, structural characterization, and antitumor properties of a novel class of large-ring platinum(II) chelate complexes incorporating the cis-1,4-diaminocyclohexane ligand in a unique locked boat conformation” (J Med Chem, 1994)
